Assay results: ChEMBL document CHEMBL4689842, “EUbOPEN Chemogenomics Library wave 1” (2021)

Tests used:
Fibroblast = experiment: Incucyte cell viability with human fibroblast; assay type: toxicity, cell-based; settings: 10 µM, compound concentration 10 uM; also: filed as whole numbers so only -1 and 0 and 1 occur
HEK-293T = experiment: Multiplex assay against HEK293T; assay type: toxicity, cell-based; settings: human;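 as to Population Tubulin-Different-Phenotype (%): share of the cells with healthy nuclei that show this phenotype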
How it was run: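 With compound added, live cells were imaged on a CQ1 microscope at 37°C and 5% CO2; staining with Hoechst33342, BioTracker Green Microtubule Cytoskeleton Dye, MitoTracker Red and Annexin V Alexa Fluor 680 had been done at seeding. The CellPathfinder machine-learning gating scheme split cells into Hoechst high-intensity objects or normal cells, normal cells into healthy, pyknosed or fragmented nuclei, and pyknosed cells into mitotic or apoptotic. The tubulin, mitochondrial-mass and membrane-permeability phenotypes are per cents of healthy-nucleus cells.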

[1] = 12 h, 1 µM, compound concentration 1 uM, replicate 1
[2] = 12 h, 1 µM, compound concentration 1 uM, replicate 2
[3] = 12 h, 10 µM, compound concentration 10 uM, replicate 1
[4] = 12 h, 10 µM, compound concentration 10 uM, replicate 2
[5] = 24 h, 1 µM, compound concentration 1 uM, replicate 1
[6] = 24 h, 1 µM, compound concentration 1 uM, replicate 2
[7] = 24 h, 10 µM, compound concentration 10 uM, replicate 1
[8] = 24 h, 10 µM, compound concentration 10 uM, replicate 2
[9] = 48 h, 1 µM, compound concentration 1 uM, replicate 1
[10] = 48 h, 1 µM, compound concentration 1 uM, replicate 2
[11] = 48 h, 10 µM, compound concentration 10 uM, replicate 1
[12] = 48 h, 10 µM, compound concentration 10 uM, replicate 2

## CN1C(=O)[C@@H](NC(=O)c2cc3ccccc3[nH]2)N=C(c2ccccc2)c2ccccc21 [DEVAZEPIDE]
Fibroblast; 0 h, replicate number 1, timepoint 0 hours
  Growth Rate: 0
Fibroblast; 18 h, replicate number 1, timepoint 18 hours
  Growth Rate: 1
Fibroblast; 24 h, replicate number 1, timepoint 24 hours
  Growth Rate: 1
HEK-293T; [1]
  Population Apoptotic (%): 49%
  Population Fragmented Nuclei (%): 9%
  Population Healthy Nuclei (%): 38%
  Population Hoechst High Intensity Objects (%): 11%
  Population Membrane Permeable-Phenotype (%): 8%
  Population Mitochondria Different-Phenotype (%): 73%
  Population Mitotic Cells (%): 50%
  Population Normal (%): 88%
  Population Pyknosed Nuclei (%): 52%
  Population Tubulin-Different-Phenotype (%): 50%
  Total Cell Count: 314
HEK-293T; [2]
  Population Apoptotic (%): 12%
  Population Fragmented Nuclei (%): 6%
  Population Healthy Nuclei (%): 36%
  Population Hoechst High Intensity Objects (%): 3%
  Population Membrane Permeable-Phenotype (%): 9%
  Population Mitochondria Different-Phenotype (%): 34%
  Population Mitotic Cells (%): 87%
  Population Normal (%): 96%
  Population Pyknosed Nuclei (%): 56%
  Population Tubulin-Different-Phenotype (%): 28%
  Total Cell Count: 205
HEK-293T; [3]
  Population Apoptotic (%): 58%
  Population Fragmented Nuclei (%): 11%
  Population Healthy Nuclei (%): 24%
  Population Hoechst High Intensity Objects (%): 15%
  Population Membrane Permeable-Phenotype (%): 5%
  Population Mitochondria Different-Phenotype (%): 88%
  Population Mitotic Cells (%): 41%
  Population Normal (%): 84%
  Population Pyknosed Nuclei (%): 63%
  Population Tubulin-Different-Phenotype (%): 76%
  Total Cell Count: 287
HEK-293T; [4]
  Population Apoptotic (%): 25%
  Population Fragmented Nuclei (%): 4%
  Population Healthy Nuclei (%): 34%
  Population Hoechst High Intensity Objects (%): 3%
  Population Membrane Permeable-Phenotype (%): 15%
  Population Mitochondria Different-Phenotype (%): 48%
  Population Mitotic Cells (%): 74%
  Population Normal (%): 96%
  Population Pyknosed Nuclei (%): 60%
  Population Tubulin-Different-Phenotype (%): 66%
  Total Cell Count: 228
HEK-293T; [5]
  Population Apoptotic (%): 48%
  Population Fragmented Nuclei (%): 11%
  Population Healthy Nuclei (%): 36%
  Population Hoechst High Intensity Objects (%): 13%
  Population Membrane Permeable-Phenotype (%): 3%
  Population Mitochondria Different-Phenotype (%): 67%
  Population Mitotic Cells (%): 51%
  Population Normal (%): 86%
  Population Pyknosed Nuclei (%): 51%
  Population Tubulin-Different-Phenotype (%): 52%
  Total Cell Count: 327
HEK-293T; [6]
  Population Apoptotic (%): 14%
  Population Fragmented Nuclei (%): 4%
  Population Healthy Nuclei (%): 57%
  Population Hoechst High Intensity Objects (%): 2%
  Population Membrane Permeable-Phenotype (%): 15%
  Population Mitochondria Different-Phenotype (%): 20%
  Population Mitotic Cells (%): 85%
  Population Normal (%): 97%
  Population Pyknosed Nuclei (%): 37%
  Population Tubulin-Different-Phenotype (%): 34%
  Total Cell Count: 231
HEK-293T; [7]
  Population Apoptotic (%): 56%
  Population Fragmented Nuclei (%): 16%
  Population Healthy Nuclei (%): 15%
  Population Hoechst High Intensity Objects (%): 17%
  Population Membrane Permeable-Phenotype (%): 5%
  Population Mitochondria Different-Phenotype (%): 91%
  Population Mitotic Cells (%): 43%
  Population Normal (%): 82%
  Population Pyknosed Nuclei (%): 67%
  Population Tubulin-Different-Phenotype (%): 91%
  Total Cell Count: 284
HEK-293T; [8]
  Population Apoptotic (%): 41%
  Population Fragmented Nuclei (%): 7%
  Population Healthy Nuclei (%): 46%
  Population Hoechst High Intensity Objects (%): 4%
  Population Membrane Permeable-Phenotype (%): 15%
  Population Mitochondria Different-Phenotype (%): 47%
  Population Mitotic Cells (%): 58%
  Population Normal (%): 95%
  Population Pyknosed Nuclei (%): 46%
  Population Tubulin-Different-Phenotype (%): 74%
  Total Cell Count: 245
HEK-293T; [9]
  Population Apoptotic (%): 50%
  Population Fragmented Nuclei (%): 15%
  Population Healthy Nuclei (%): 28%
  Population Hoechst High Intensity Objects (%): 16%
  Population Membrane Permeable-Phenotype (%): 6%
  Population Mitochondria Different-Phenotype (%): 48%
  Population Mitotic Cells (%): 50%
  Population Normal (%): 83%
  Population Pyknosed Nuclei (%): 55%
  Population Tubulin-Different-Phenotype (%): 41%
  Total Cell Count: 356
HEK-293T; [10]
  Population Apoptotic (%): 9%
  Population Fragmented Nuclei (%): 5%
  Population Healthy Nuclei (%): 74%
  Population Hoechst High Intensity Objects (%): 4%
  Population Membrane Permeable-Phenotype (%): 7%
  Population Mitochondria Different-Phenotype (%): 11%
  Population Mitotic Cells (%): 90%
  Population Normal (%): 95%
  Population Pyknosed Nuclei (%): 20%
  Population Tubulin-Different-Phenotype (%): 34%
  Total Cell Count: 361
HEK-293T; [11]
  Population Apoptotic (%): 66%
  Population Fragmented Nuclei (%): 24%
  Population Healthy Nuclei (%): 6%
  Population Hoechst High Intensity Objects (%): 22%
  Population Membrane Permeable-Phenotype (%): 7%
  Population Mitochondria Different-Phenotype (%): 100%
  Population Mitotic Cells (%): 33%
  Population Normal (%): 77%
  Population Pyknosed Nuclei (%): 69%
  Population Tubulin-Different-Phenotype (%): 84%
  Total Cell Count: 276
HEK-293T; [12]
  Population Apoptotic (%): 63%
  Population Fragmented Nuclei (%): 12%
  Population Healthy Nuclei (%): 44%
  Population Hoechst High Intensity Objects (%): 5%
  Population Membrane Permeable-Phenotype (%): 22%
  Population Mitochondria Different-Phenotype (%): 41%
  Population Mitotic Cells (%): 36%
  Population Normal (%): 94%
  Population Pyknosed Nuclei (%): 43%
  Population Tubulin-Different-Phenotype (%): 64%
  Total Cell Count: 237
